Experimental data as given in ChEMBL document CHEMBL4265939, “Discovery of phenylalanine derivatives as potent HIV-1 capsid inhibitors from click chemistry-based compound library” (Eur J Med Chem, 2018).

What was measured:
[1] = tested on: Human immunodeficiency virus 1; assay: Antiviral activity against ENV pseudotyped HIV1 B41 infected in human U87 cells expressing CD4/CCR5 pretreated with virus for 72 hrs followed by infection of cells measured after 48 hrs by luciferase reporter gene assay; type: functional, organism-based; details: Human immunodeficiency virus 1, B41, U-87 MG
How it was run: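 Late-stage assay. B41 Env-pseudotyped luciferase viruses are produced in 293T cells with compound (100 μM to 0.01 μM, equal DMSO) or DMSO vehicle for 72 h at 37°C. Supernatants are clarified, filtered, freeze-thawed once, diluted ten-fold and used to infect U87.CD4.CCR5 cells for 48 h at 37°C. Lysate luciferase is normalized to virus made in vehicle-treated cells.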

[2] = tested on: Human immunodeficiency virus 1; assay: Antiviral activity against Human immunodeficiency virus 1 NL4-3 infected in human MT4 cells assessed as protection against virus-induced cytopathic effect after 2 days by bright-glo luciferase reporter gene assay; type: functional, organism-based
How it was run: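 MT-4 cells are infected with 200 TCID50 of HIV-1 NL4-3 over a range of compound concentrations, allowing multiple rounds of infection. After two days the medium is removed and Bright-Glo luminescence is read. […] At least triplicate; mean ± SD of at least two parallel tests.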

MT4 = assay: Cytotoxicity against human MT4 cells assessed as reduction in cell viability after 24 hrs by CytoTox-Glo cytotoxicity assay; type: cell-based; details: mt4, 24 h
How it was run: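 Uninfected MT-4 cells were cultured for 1 day with various compound concentrations, in parallel with the antiviral assays. Percent viable cells was read by the CytoTox-Glo kit following the manufacturer's protocol. […] Each value was run in at least triplicate and averaged from at least four independent experiments.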

[3] = tested on: Human immunodeficiency virus 1; assay: Antiviral activity against ENV pseudotyped HIV1 B41 infected in human U87 cells expressing CD4/CCR5 measured after 48 hrs by luciferase reporter gene assay; type: functional, organism-based; details: Human immunodeficiency virus 1, B41, U-87 MG
How it was run: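 Early-stage single-round assay. U87.CD4.CCR5 target cells, 1.2×10^4 cells/well, are seeded and left 24 h at 37°C. Single-round HIV-1 B41 Env-pseudotyped firefly luciferase virus, produced in HEK293T without compound, is mixed with compound or DMSO vehicle and added to the cells. After 48 h at 37°C the cells are lysed, freeze-thawed and read for luciferase. IC50 from 3 parallel tests.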

U-87 MG = assay: Cytotoxicity against human U87 cells expressing CD4/CCR5; type: cell-based; details: u-87mg atcc
[4] = molecular target: T1, Structural capsid protein (Human immunodeficiency virus 1, UniProt Q76129); assay: Binding affinity to HIV1 NL4-3 monomeric capsid protein by surface plasmon resonance
T1 sequence (Q76129 whole entry): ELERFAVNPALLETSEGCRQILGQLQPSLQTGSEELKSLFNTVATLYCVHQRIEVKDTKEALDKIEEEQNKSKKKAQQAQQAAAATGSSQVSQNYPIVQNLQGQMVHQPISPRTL
How it was run: (§1)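 SPR at 25°C. HIV-1 NL4-3 CA constructs are amine-coupled at 100 µg/ml in 10 mM sodium acetate, pH 5.0, onto an EDC/sulfo-NHS-activated GLH chip, then ethanolamine-capped. Compound serial dilutions in PBS, 3% DMSO, 0.005% polysorbate 20, pH 7.4 are injected at 100 µl/min with 1 min association and up to 5 min dissociation. Reference-subtracted; KD by equilibrium analysis, at least three experiments.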

[5] = molecular target: T1, Structural capsid protein; assay: Binding affinity to HIV1 NL4-3 hexameric capsid protein by surface plasmon resonance; how it was run: as §1
[6] = Therapeutic index, ratio of CC50 for human U87 cells to IC50 for ENV pseudotyped HIV1 B41 infected in human U87 cells expressing CD4/CCR5; type: toxicity, cell-based; details: read-out: Ratio CC50/IC50
[7] = molecular target: T1, Structural capsid protein; assay: Binding affinity to HIV1 NL4-3 N-terminal domain capsid protein by surface plasmon resonance; how it was run: as §1
[8] = Selectivity index, ratio of CC50 for human MT4 cells to EC50 for Human immunodeficiency virus 1 NL4-3 infected in human MT4 cells; type: toxicity, cell-based; details: read-out: Ratio CC50/EC50
How it was run: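 SI is CC50/EC50, both measured in MT-4 cells. For EC50, 200 TCID50 of NL4-3 infected MT-4 cells over multiple rounds in the presence of various compound concentrations. […] CC50 came from a 1-day CytoTox-Glo viability assay on uninfected cells.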

[9] = tested on: Human immunodeficiency virus 1; assay: Antiviral activity against Human immunodeficiency virus 1 3B infected in human MT4 cells assessed as inhibition of virus-induced cytopathic effect at 2 uM after 5 days by CellTiter-Glo assay relative to control; type: functional; details: MT4, 120 h
[10] = tested on: Human immunodeficiency virus 1; assay: Antiviral activity against Human immunodeficiency virus 1 NL4-3 infected in human MT2 cells measured 4 to 5 days post infection by luciferase reporter gene assay; type: functional, organism-based; details: Human immunodeficiency virus 1, NL4-3, MT2
[11] = Cytotoxicity against human MT2 cells after 4 days by XTT assay; type: cell-based
[12] = Human immunodeficiency virus 1, NL4-3, MT4, 48 h, read-out: EC50

Cc1[nH]c2ccccc2c1CC(=O)N[C@@H](Cc1ccccc1)C(=O)N(C)c1ccccc1
IC50 [1]: 8.3 µM | EC50 [2, 12]: 5.95 µM | CC50 (MT4; read-out: CC50): > 70.5 µM | IC50 [3]: 0.1 µM | CC50 (U-87 MG): 73 µM

COc1ccc(N(C)C(=O)[C@H](Cc2ccccc2)NC(=O)c2cn(Cc3ccccc3Cl)nn2)cc1
EC50 [2, 12]: > 19.8 µM | CC50 (MT4; read-out: CC50): > 19.8 µM

COc1ccc(N(C)C(=O)[C@H](Cc2ccccc2)NC(=O)c2cn(Cc3ccc4ccccc4c3)nn2)cc1
Kd [4]: 14 µM | Kd [5]: 11 µM | IC50 [1]: 31 µM | selectivity ratio [6]: 2.8 | EC50 [2, 12]: 4.33 µM | CC50 (MT4; read-out: CC50): > 57.7 µM | IC50 [3]: 7 µM | Kd [7]: 32.7 µM | selectivity ratio [8]: > 13.3 | CC50 (U-87 MG): 54.8 µM

COc1ccc(N(C)C(=O)[C@H](Cc2ccccc2)NC(=O)c2cn(CS(=O)(=O)c3ccccc3)nn2)cc1
EC50 ([2]; mt4): Not Active | CC50 (MT4; read-out: CC50): > 18.7 µM

COc1ccc(N(C)C(=O)[C@H](Cc2ccccc2)NC(=O)c2cn(Cc3cccc([N+](=O)[O-])c3)nn2)cc1
EC50 ([2]; mt4): Not Active | CC50 (MT4): Not Active

COc1ccc(N(C)C(=O)[C@H](Cc2ccccc2)NC(=O)c2cn(C[S+]([O-])c3ccccc3)nn2)cc1 (some centres not stated)
Kd [4]: 12.7 µM | Kd [5]: 93.3 µM | EC50 [2, 12]: 6.65 µM | CC50 (MT4; read-out: CC50): > 19.3 µM | Kd [7]: 28.2 µM | selectivity ratio [8]: > 2.91

COc1ccc(N(C)C(=O)[C@H](Cc2ccccc2)NC(=O)c2cn(Cc3ccccc3C)nn2)cc1
EC50 [2, 12]: 8 µM | CC50 (MT4; read-out: CC50): > 20.7 µM | selectivity ratio [8]: > 2.58

COc1ccc(N(C)C(=O)[C@H](Cc2ccccc2)NC(=O)c2cn(Cc3cccc(Cl)c3)nn2)cc1
EC50 ([2]; mt4): Not Active | CC50 (MT4): Not Active

COC(=O)c1cccc(-n2cc(C(=O)N[C@@H](Cc3ccccc3)C(=O)N(C)c3ccc(OC)cc3)nn2)c1
EC50 [2, 12]: 6.91 µM | CC50 (MT4; read-out: CC50): > 19.5 µM | selectivity ratio [8]: > 2.82

COc1ccc(N(C)C(=O)[C@H](Cc2ccccc2)NC(=O)c2cn(Cc3ccccc3[N+](=O)[O-])nn2)cc1
EC50 [2, 12]: 10.2 µM | CC50 (MT4; read-out: CC50): > 19.4 µM | selectivity ratio [8]: > 1.91

COc1ccc(N(C)C(=O)[C@H](Cc2ccccc2)NC(=O)c2cn(Cc3cccc4ccccc34)nn2)cc1
EC50 [2, 12]: > 19.2 µM | CC50 (MT4; read-out: CC50): > 19.2 µM

COc1ccc(N(C)C(=O)[C@H](Cc2ccccc2)NC(=O)Cn2nc(C(F)(F)F)c3c2CCCC3)cc1
inhibition at 2 µM [9]: 100%

COc1ccc(N(C)C(=O)[C@H](Cc2ccccc2)NC(=O)c2cn(Cc3ccccc3C#N)nn2)cc1
EC50 [2, 12]: > 21.5 µM | CC50 (MT4; read-out: CC50): > 21.5 µM

COc1ccc(N(C)C(=O)[C@H](Cc2ccccc2)NC(=O)NS(=O)(=O)N2CCCc3ccccc32)cc1
EC50 [10]: 0.11 µM | CC50 at 96 h [11]: 33.3 µM

COc1ccc(N(C)C(=O)[C@H](Cc2ccccc2)NC(=O)c2cn(Cc3ccc(C)cc3)nn2)cc1
EC50 ([2]; mt4): Not Active | CC50 (MT4): Not Active

COc1ccc(N(C)C(=O)[C@H](Cc2ccccc2)NC(=O)c2cn(Cc3ccc([N+](=O)[O-])cc3)nn2)cc1
EC50 [2, 12]: > 19.4 µM | CC50 (MT4; read-out: CC50): > 19.4 µM

COc1ccc(N(C)C(=O)[C@H](Cc2ccccc2)NC(=O)c2cn(CSc3ccccc3)nn2)cc1
EC50 ([2]; mt4): Not Active | CC50 (MT4): Not Active

COc1ccc(N(C)C(=O)[C@H](Cc2ccccc2)NC(=O)c2cn(Cc3cccc(C)c3)nn2)cc1
EC50 ([2]; mt4): Not Active | CC50 (MT4): Not Active

COc1ccc(N(C)C(=O)[C@H](Cc2ccccc2)NC(=O)c2cn(C3CC(n4cc(C)c(=O)[nH]c4=O)OC3CO)nn2)cc1 (some centres not stated)
EC50 [2, 12]: 10.5 µM | CC50 (MT4; read-out: CC50): > 16.6 µM | selectivity ratio [8]: > 1.59

COc1ccc(N(C)C(=O)[C@H](Cc2ccccc2)NC(=O)c2cn(Cc3ccc(Cl)cc3)nn2)cc1
EC50 [2, 12]: > 19.8 µM | CC50 (MT4; read-out: CC50): > 19.8 µM

COc1ccc(N(C)C(=O)[C@H](Cc2ccccc2)NC(=O)c2cn(-c3ccc4c(c3)OCO4)nn2)cc1
EC50 [2, 12]: 14.9 µM | CC50 (MT4; read-out: CC50): > 20 µM | selectivity ratio [8]: > 1.34

COc1ccc(N(C)C(=O)[C@H](Cc2ccccc2)NC(=O)c2cn(Cc3cccc(C#N)c3)nn2)cc1
EC50 [2, 12]: 9.11 µM | CC50 (MT4; read-out: CC50): > 21.5 µM | selectivity ratio [8]: > 2.36

COc1ccc(N(C)C(=O)[C@H](Cc2ccccc2)NC(=O)c2cn(Cc3ccc(C#N)cc3)nn2)cc1
EC50 [2, 12]: 8.98 µM | CC50 (MT4; read-out: CC50): > 21.5 µM | selectivity ratio [8]: > 2.4
